Results reported in ChEMBL document CHEMBL1138520, “Molecular and conformational determinants of pituitary adenylate cyclase-activating polypeptide (PACAP) for activation of the PAC1 receptor” (J Med Chem, 2009).
Where a SMILES comes first, the peptide text is derived from it.

molecular target: T1, Pituitary adenylate cyclase-activating polypeptide type I receptor (Homo sapiens, UniProt P41586); test: Agonist activity at human recombinant PAC1 receptor expressed in CHO cells assessed as PACAP38-induced calcium mobilization by FLIPR assay relative to PACAP38; assay type: functional, cell-based
Method in brief: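 CHO cells stably expressing recombinant human PAC1, plated 24 h before assay, loaded with fluo-4 AM for 60 min at 37 °C in the dark, then rinsed into HBSS for 15 min at 37 °C. Peptide was added 18 s into a 150 s read (ex 480/em 525 nm), at final concentrations of 1 × 10-12 to 1 × 10^-5 M. Response was normalised to 1 × 10^-5 M PACAP38 on each plate. EC50 and efficacy came from nonlinear regression; 4-10 independent assays in duplicate.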
Target sequence in this assay (P41586 21-468 limits assumed): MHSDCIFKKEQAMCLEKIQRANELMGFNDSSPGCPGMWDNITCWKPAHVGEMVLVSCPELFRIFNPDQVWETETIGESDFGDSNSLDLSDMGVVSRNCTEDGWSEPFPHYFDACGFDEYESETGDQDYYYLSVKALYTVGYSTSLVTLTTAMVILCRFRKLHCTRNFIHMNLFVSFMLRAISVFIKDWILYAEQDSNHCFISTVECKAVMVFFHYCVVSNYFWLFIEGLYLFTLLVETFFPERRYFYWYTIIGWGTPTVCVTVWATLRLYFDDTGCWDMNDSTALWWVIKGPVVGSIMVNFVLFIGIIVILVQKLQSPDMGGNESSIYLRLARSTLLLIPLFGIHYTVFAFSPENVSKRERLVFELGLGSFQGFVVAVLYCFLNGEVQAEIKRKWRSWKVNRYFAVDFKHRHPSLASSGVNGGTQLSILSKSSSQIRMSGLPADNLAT

Compound	Emax [%]
CC[C@H](C)[C@H](NC(=O)CNC(=O)[C@H](CC(=O)O)NC(=O)[C@H](CO)NC(=O)[C@@H](N)Cc1cn(C)cn1)C(=O)N[C@@H](Cc1ccccc1)C(=O)N[C@H](C(=O)N[C@@H](CC(=O)O)C(=O)N[C@@H](CO)C(=O)N[C@@H](Cc1ccc(O)cc1)C(=O)N[C@@H](CO)C(=O)N[C@@H](CCCNC(=N)N)C(=O)N[C@@H](Cc1ccc(O)cc1)C(=O)N[C@@H](CCCNC(=N)N)C(=O)N[C@@H](CCCCN)C(=O)N[C@@H](CCC(N)=O)C(=O)N[C@@H](CCSC)C(=O)N[C@@H](C)C(=O)N[C@H](C(=O)N[C@@H](CCCCN)C(=O)N[C@@H](CCCCN)C(=O)N[C@@H](Cc1ccc(O)cc1)C(=O)N[C@@H](CC(C)C)C(=O)N[C@@H](C)C(=O)N[C@@H](C)C(=O)N[C@H](C(=O)N[C@@H](CC(C)C)C(=O)NCC(=O)N[C@@H](CCCCN)C(=O)N[C@@H](CCCNC(=N)N)C(=O)N[C@@H](Cc1ccc(O)cc1)C(=O)N[C@@H](CCCCN)C(=O)N[C@@H](CCC(N)=O)C(=O)N[C@@H](CCCNC(=N)N)C(=O)N[C@H](C(=O)N[C@@H](CCCCN)C(=O)N[C@@H](CC(N)=O)C(=O)N[C@@H](CCCCN)C(N)=O)C(C)C)C(C)C)C(C)C)[C@@H](C)O	18.2
CC[C@H](C)[C@H](NC(=O)CNC(=O)[C@H](CC(=O)O)NC(=O)[C@H](CO)NC(=O)[C@@H](N)Cc1cnc[nH]1)C(=O)N[C@@H](Cc1ccccc1)C(=O)N[C@@H](C(=O)N[C@@H](CC(=O)O)C(=O)N[C@@H](CO)C(=O)N[C@@H](Cc1ccc(O)cc1)C(=O)N[C@@H](CO)C(=O)N[C@@H](CCCNC(=N)N)C(=O)N[C@@H](Cc1ccc(O)cc1)C(=O)N[C@@H](CCCNC(=N)N)C(=O)N[C@@H](CCCCN)C(=O)N[C@@H](CCC(N)=O)C(=O)N[C@@H](CCSC)C(=O)N[C@@H](C)C(=O)N[C@H](C(=O)N[C@@H](CCCCN)C(=O)N[C@@H](CCCCN)C(=O)N[C@@H](Cc1ccc(O)cc1)C(=O)N[C@@H](CC(C)C)C(=O)N[C@@H](C)C(=O)N[C@@H](C)C(=O)N[C@H](C(=O)N[C@@H](CC(C)C)C(=O)NCC(=O)N[C@@H](CCCCN)C(=O)N[C@@H](CCCNC(=N)N)C(=O)N[C@@H](Cc1ccc(O)cc1)C(=O)N[C@@H](CCCCN)C(=O)N[C@@H](CCC(N)=O)C(=O)N[C@@H](CCCNC(=N)N)C(=O)N[C@H](C(=O)N[C@@H](CCCCN)C(=O)N[C@@H](CC(N)=O)C(=O)N[C@@H](CCCCN)C(N)=O)C(C)C)C(C)C)C(C)C)[C@@H](C)O	63.3
CC[C@H](C)[C@H](NC(=O)CNC(=O)[C@H](CC(=O)O)NC(=O)[C@H](CO)NC(=O)[C@@H](N)Cc1cn(C)cn1)C(=O)N[C@@H](Cc1ccccc1)C(=O)N[C@H](C(=O)N[C@@H](CC(=O)O)C(=O)N[C@@H](CO)C(=O)N[C@@H](Cc1ccc(O)cc1)C(=O)N[C@@H](CO)C(=O)N[C@@H](CCCNC(=N)N)C(=O)N[C@@H](Cc1ccc(O)cc1)C(=O)N[C@@H](CCCNC(=N)N)C(=O)N[C@@H](CCCCN)C(=O)N[C@@H](CCC(N)=O)C(=O)N[C@@H](CCSC)C(=O)N[C@@H](C)C(=O)N[C@H](C(=O)N[C@@H](CCCCN)C(=O)N[C@@H](CCCCN)C(=O)N[C@@H](Cc1ccc(O)cc1)C(=O)N[C@@H](CC(C)C)C(=O)N[C@@H](C)C(=O)N[C@@H](C)C(=O)N[C@H](C(=O)N[C@@H](CC(C)C)C(N)=O)C(C)C)C(C)C)[C@@H](C)O	31.9

Further lines, results first:

Emax [%]	Compound
91.1	CC[C@H](C)[C@H](NC(=O)CNC(=O)[C@H](CC(=O)O)NC(=O)[C@H](CO)NC(=O)[C@H](Cc1cnc[nH]1)NC(C)=O)C(=O)N[C@@H](Cc1ccccc1)C(=O)N[C@H](C(=O)N[C@@H](CC(=O)O)C(=O)N[C@@H](CO)C(=O)N[C@@H](Cc1ccc(O)cc1)C(=O)N[C@@H](CO)C(=O)N[C@@H](CCCNC(=N)N)C(=O)N[C@@H](Cc1ccc(O)cc1)C(=O)N[C@@H](CCCNC(=N)N)C(=O)N[C@@H](CCCCN)C(=O)N[C@@H](CCC(N)=O)C(=O)N[C@@H](CCSC)C(=O)N[C@@H](C)C(=O)N[C@H](C(=O)N[C@@H](CCCCN)C(=O)N[C@@H](CCCCN)C(=O)N[C@@H](Cc1ccc(O)cc1)C(=O)N[C@@H](CC(C)C)C(=O)N[C@@H](C)C(=O)N[C@@H](C)C(=O)N[C@H](C(=O)N[C@@H](CC(C)C)C(=O)NCC(=O)N[C@@H](CCCCN)C(=O)N[C@@H](CCCNC(=N)N)C(=O)N[C@@H](Cc1ccc(O)cc1)C(=O)N[C@@H](CCCCN)C(=O)N[C@@H](CCC(N)=O)C(=O)N[C@@H](CCCNC(=N)N)C(=O)N[C@H](C(=O)N[C@@H](CCCCN)C(=O)N[C@@H](CC(N)=O)C(=O)N[C@@H](CCCCN)C(N)=O)C(C)C)C(C)C)C(C)C)[C@@H](C)O
100	CC[C@H](C)[C@H](NC(=O)CNC(=O)[C@H](CC(=O)O)NC(=O)[C@H](CO)NC(=O)[C@@H](N)Cc1cnc[nH]1)C(=O)N[C@@H](Cc1ccccc1)C(=O)N[C@H](C(=O)N[C@@H](CC(=O)O)C(=O)N[C@@H](CO)C(=O)N[C@@H](Cc1ccc(O)cc1)C(=O)N[C@@H](CO)C(=O)N[C@@H](CCCNC(=N)N)C(=O)N[C@@H](Cc1ccc(O)cc1)C(=O)N[C@@H](CCCNC(=N)N)C(=O)N[C@@H](CCCCN)C(=O)N[C@@H](CCC(N)=O)C(=O)N[C@@H](CCSC)C(=O)N[C@@H](C)C(=O)N[C@H](C(=O)N[C@@H](CCCCN)C(=O)N[C@@H](CCCCN)C(=O)N[C@@H](Cc1ccc(O)cc1)C(=O)N[C@@H](CC(C)C)C(=O)N[C@@H](C)C(=O)N[C@@H](C)C(=O)N[C@H](C(=O)N[C@@H](CC(C)C)C(=O)NCC(=O)N[C@@H](CCCCN)C(=O)N[C@@H](CCCNC(=N)N)C(=O)N[C@@H](Cc1ccc(O)cc1)C(=O)N[C@@H](CCCCN)C(=O)N[C@@H](CCC(N)=O)C(=O)N[C@@H](CCCNC(=N)N)C(=O)N[C@H](C(=O)N[C@@H](CCCCN)C(=O)N[C@@H](CC(N)=O)C(=O)N[C@@H](CCCCN)C(N)=O)C(C)C)C(C)C)C(C)C)[C@@H](C)O
82.6	CC[C@H](C)[C@H](NC(=O)CNC(=O)[C@H](CC(=O)O)NC(=O)[C@H](CO)NC(=O)[C@H](C)N)C(=O)N[C@@H](Cc1ccccc1)C(=O)N[C@H](C(=O)N[C@@H](CC(=O)O)C(=O)N[C@@H](CO)C(=O)N[C@@H](Cc1ccc(O)cc1)C(=O)N[C@@H](CO)C(=O)N[C@@H](CCCNC(=N)N)C(=O)N[C@@H](Cc1ccc(O)cc1)C(=O)N[C@@H](CCCNC(=N)N)C(=O)N[C@@H](CCCCN)C(=O)N[C@@H](CCC(N)=O)C(=O)N[C@@H](CCSC)C(=O)N[C@@H](C)C(=O)N[C@H](C(=O)N[C@@H](CCCCN)C(=O)N[C@@H](CCCCN)C(=O)N[C@@H](Cc1ccc(O)cc1)C(=O)N[C@@H](CC(C)C)C(=O)N[C@@H](C)C(=O)N[C@@H](C)C(=O)N[C@H](C(=O)N[C@@H](CC(C)C)C(=O)NCC(=O)N[C@@H](CCCCN)C(=O)N[C@@H](CCCNC(=N)N)C(=O)N[C@@H](Cc1ccc(O)cc1)C(=O)N[C@@H](CCCCN)C(=O)N[C@@H](CCC(N)=O)C(=O)N[C@@H](CCCNC(=N)N)C(=O)N[C@H](C(=O)N[C@@H](CCCCN)C(=O)N[C@@H](CC(N)=O)C(=O)N[C@@H](CCCCN)C(N)=O)C(C)C)C(C)C)C(C)C)[C@@H](C)O (H-ASDGIFTDSYSRYRKQMAVKKYLAAVLGKRYKQRVKNK-NH2)
76.2	CC[C@H](C)[C@@H](NC(=O)CNC(=O)[C@H](CC(=O)O)NC(=O)[C@H](CO)NC(=O)[C@@H](N)Cc1cnc[nH]1)C(=O)N[C@@H](Cc1ccccc1)C(=O)N[C@H](C(=O)N[C@@H](CC(=O)O)C(=O)N[C@@H](CO)C(=O)N[C@@H](Cc1ccc(O)cc1)C(=O)N[C@@H](CO)C(=O)N[C@@H](CCCNC(=N)N)C(=O)N[C@@H](Cc1ccc(O)cc1)C(=O)N[C@@H](CCCNC(=N)N)C(=O)N[C@@H](CCCCN)C(=O)N[C@@H](CCC(N)=O)C(=O)N[C@@H](CCSC)C(=O)N[C@@H](C)C(=O)N[C@H](C(=O)N[C@@H](CCCCN)C(=O)N[C@@H](CCCCN)C(=O)N[C@@H](Cc1ccc(O)cc1)C(=O)N[C@@H](CC(C)C)C(=O)N[C@@H](C)C(=O)N[C@@H](C)C(=O)N[C@H](C(=O)N[C@@H](CC(C)C)C(=O)NCC(=O)N[C@@H](CCCCN)C(=O)N[C@@H](CCCNC(=N)N)C(=O)N[C@@H](Cc1ccc(O)cc1)C(=O)N[C@@H](CCCCN)C(=O)N[C@@H](CCC(N)=O)C(=O)N[C@@H](CCCNC(=N)N)C(=O)N[C@H](C(=O)N[C@@H](CCCCN)C(=O)N[C@@H](CC(N)=O)C(=O)N[C@@H](CCCCN)C(N)=O)C(C)C)C(C)C)C(C)C)[C@@H](C)O

molecular target: T1, Pituitary adenylate cyclase-activating polypeptide type I receptor; test: Displacement of [125I]Ac-PACAP27 from human recombinant PAC1 receptor expressed in CHO cells by gamma- counter; assay type: cell-based
Target sequence in this assay (P41586 whole entry): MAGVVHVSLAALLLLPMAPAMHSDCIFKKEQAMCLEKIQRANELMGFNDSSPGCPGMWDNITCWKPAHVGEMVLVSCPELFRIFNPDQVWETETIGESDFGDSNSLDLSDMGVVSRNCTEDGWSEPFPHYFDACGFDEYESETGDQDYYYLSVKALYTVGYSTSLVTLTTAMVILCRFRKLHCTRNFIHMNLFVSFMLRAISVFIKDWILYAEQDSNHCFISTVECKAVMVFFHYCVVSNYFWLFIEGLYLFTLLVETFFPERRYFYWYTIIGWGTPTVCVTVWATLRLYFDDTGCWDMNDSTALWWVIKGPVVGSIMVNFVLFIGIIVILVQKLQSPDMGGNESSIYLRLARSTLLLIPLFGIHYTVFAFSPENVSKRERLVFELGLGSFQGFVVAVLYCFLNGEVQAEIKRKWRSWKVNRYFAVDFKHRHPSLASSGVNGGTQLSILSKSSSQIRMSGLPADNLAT

IC50 [nM]	Compound
122	CC[C@@H](C)[C@@H](NC(=O)CNC(=O)[C@H](CC(=O)O)NC(=O)[C@H](CO)NC(=O)[C@@H](N)Cc1cnc[nH]1)C(=O)N[C@@H](Cc1ccccc1)C(=O)N[C@H](C(=O)N[C@@H](CC(=O)O)C(=O)N[C@@H](CO)C(=O)N[C@@H](Cc1ccc(O)cc1)C(=O)N[C@@H](CO)C(=O)N[C@@H](CCCNC(=N)N)C(=O)N[C@@H](Cc1ccc(O)cc1)C(=O)N[C@@H](CCCNC(=N)N)C(=O)N[C@@H](CCCCN)C(=O)N[C@@H](CCC(N)=O)C(=O)N[C@@H](CCSC)C(=O)N[C@@H](C)C(=O)N[C@H](C(=O)N[C@@H](CCCCN)C(=O)N[C@@H](CCCCN)C(=O)N[C@@H](Cc1ccc(O)cc1)C(=O)N[C@@H](CC(C)C)C(=O)N[C@@H](C)C(=O)N[C@@H](C)C(=O)N[C@H](C(=O)N[C@@H](CC(C)C)C(=O)NCC(=O)N[C@@H](CCCCN)C(=O)N[C@@H](CCCNC(=N)N)C(=O)N[C@@H](Cc1ccc(O)cc1)C(=O)N[C@@H](CCCCN)C(=O)N[C@@H](CCC(N)=O)C(=O)N[C@@H](CCCNC(=N)N)C(=O)N[C@H](C(=O)N[C@@H](CCCCN)C(=O)N[C@@H](CC(N)=O)C(=O)N[C@@H](CCCCN)C(N)=O)C(C)C)C(C)C)C(C)C)[C@@H](C)O
